Two substances from paper PMC4608532 (ChemistryOpen, 2015) can be followed below.

For this test, the system named is HUVEC. Put plainly: In vitro morphogenesis assay on HUVEC plated on Matrigel, VEGF-stimulated. It counts as cell-based, Human. The following applies: 5 h incubation. In outline: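 HUVEC (passages 2–10) were maintained at 37 °C, 5% CO2 in medium with 2% FBS and growth factors. 2.5×10^4 cells were seeded on pre-polymerized Matrigel and incubated for 5 h at 37 °C with or without test compound, under VEGF 10 ng mL−1 stimulation. Networks were imaged by phase contrast and scored as total branch length in pixels, with open ramifications counted as branches. Data were normalized to VEGF alone and given as mean±S.D. of 4–10 experiments, with a two-tailed paired Student's t test.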

In the case of “Ac-KQMYLELGYATIKWL-NH2 [Compound 14, Ac-Lys-Gln-Met-Tyr-Leu-Glu-Leu-Gly-Tyr-Ala-Thr-Ile-Lys-Trp-Leu-amide]”, the “VEGF-induced morphogenesis, % of VEGF alone” value (1 μM, VEGF 10 ng mL−1, length of branches, p>0.05) was 82 %±21%.
Consider cyclo[DKP-RGD] [Compound 1], for which the “effect on new capillary network formation induced by VEGF165 (in words)” value (VEGF165 10 ng mL−1) is listed as “markedly decreased”.
